Values after ≈ are worked out from the molar mass of the structure shown.
Legend:
[1] = test system: Clostridioides difficile; test: Antibacterial activity against Clostridium difficile BAA-1875 incubated for 46 hrs in anaerobic condition by CLSI-based broth microdilution assay; format: functional
[2] = test system: Clostridioides difficile; test: Antibacterial activity against Clostridium difficile ATCC 9689 incubated for 46 hrs in anaerobic condition by CLSI-based broth microdilution assay; format: functional; conditions: ATCC 9689 = DSM 1296
[3] = test system: Staphylococcus aureus; test: Antibacterial activity against Staphylococcus aureus ATCC 29213 incubated overnight by broth dilution method; format: functional
Procedure, shortened: (§1)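 Strains pre-grown overnight at 37 °C on Mueller Hinton II agar; CLSI broth dilution, inoculum about 7.5 × 10^5 CFU/well. Compounds taken from 1.0 mg/mL stocks in 50 % methanol/H2O, diluted in H2O as 2-fold series. Plates held at 37 °C overnight; MIC read visually as lowest concentration with no growth.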

[4] = test system: Clostridioides difficile; test: Antibacterial activity against Clostridium difficile ATCC 700057 incubated for 46 hrs in anaerobic condition by CLSI-based broth microdilution assay; format: functional
[5] = test system: Clostridioides difficile; test: Antibacterial activity against Clostridium difficile 8264 incubated for 46 hrs in anaerobic condition by CLSI-based broth microdilution assay; format: functional
[6] = test system: Clostridioides difficile; test: Antibacterial activity against Clostridium difficile 8260 incubated for 46 hrs in anaerobic condition by CLSI-based broth microdilution assay; format: functional
[7] = test system: Clostridioides difficile; test: Antibacterial activity against Clostridium difficile 8290 incubated for 46 hrs in anaerobic condition by CLSI-based broth microdilution assay; format: functional
[8] = test system: Clostridioides difficile; test: Antibacterial activity against Clostridium difficile BAA-1805 incubated for 46 hrs in anaerobic condition by CLSI-based broth microdilution assay; format: functional
[9] = test system: Clostridioides difficile; test: Antibacterial activity against Clostridium difficile 8282 incubated for 46 hrs in anaerobic condition by CLSI-based broth microdilution assay; format: functional
[10] = test system: Mycobacterium tuberculosis; test: Antimycobacterial activity against recombinant Mycobacterium tuberculosis H37Rv expressed in green fluorescence protein by measuring increase in fluorescence after 10 days in presence of middlebrook 7H9/OADC medium by GFP reporter gene assay; format: functional; conditions: 240 h, time 10 day
[11] = test system: Clostridioides difficile; test: Antibacterial activity against Clostridium difficile 5680 incubated for 46 hrs in anaerobic condition by CLSI-based broth microdilution assay; format: functional
[12] = test system: Clostridioides difficile; test: Antibacterial activity against Clostridium difficile ATCC 43255 incubated for 46 hrs in anaerobic condition by CLSI-based broth microdilution assay; format: functional
[13] = test system: Bacillus subtilis; test: Antibacterial activity against Bacillus subtilis DSM3256 incubated overnight by broth dilution method; format: functional; procedure, shortened: as §1
[14] = Aqueous solubility of the compound in phosphate buffer at pH 7 after 5 hrs by UHPLC analysis; format: physicochemical
Procedure, shortened: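 Solid added to 1.0 mL pH 7 phosphate buffer containing 50 µg/mL caffeine internal standard until saturated. Stirred 5 h at room temperature, passed through a 0.22 µm filter, then run on C18 UHPLC with a water/MeCN + 0.1 % HCOOH gradient. Analyte/IS peak-area ratio was converted to concentration using a linear calibration from MeOH standards at 50–500 µg/mL.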

Row | Compound | MIC [1] [µg/mL] | MIC [2] [µg/mL] | MIC [3] [µg/mL] | MIC [4] [µg/mL] | MIC [5] [µg/mL] | MIC [6] [µg/mL] | MIC [7] [µg/mL] | MIC [8] [µg/mL] | MIC [9] [µg/mL] | MIC90 [10] [µg/mL] | MIC [11] [µg/mL] | MIC [12] [µg/mL] | MIC [13] [µg/mL] | solubility at 5 h [14] [µg/mL]
1 | CCOC(=O)COc1c(Cl)c(CC)c(C(=O)O[C@@H]2[C@@H](O)[C@@H](OC)[C@@H](OC/C3=C\C=C\C[C@H](O)/C(C)=C/[C@H](CC)[C@@H](O[C@@H]4OC(C)(C)[C@@H](OC(=O)C(C)C)[C@H](O)[C@@H]4O)/C(C)=C/C(C)=C/C[C@@H]([C@@H](C)O)OC3=O)O[C@H]2C)c(OCC(=O)OCC)c1Cl | 16 (≈ 13 µM) | 4 (≈ 3.25 µM) | 32 (≈ 26 µM) | 16 (≈ 13 µM) | > 16 | 16 (≈ 13 µM) | 16 (≈ 13 µM) | > 16 | 16 (≈ 13 µM) | 0.5 | > 16 | > 16 | 8 (≈ 6.5 µM) | –
2 | CCOC(=O)COc1c(Cl)c(O)c(C(=O)O[C@@H]2[C@@H](O)[C@@H](OC)[C@@H](OC/C3=C\C=C\C[C@H](O)/C(C)=C/[C@H](CC)[C@@H](O[C@@H]4OC(C)(C)[C@@H](OC(=O)C(C)C)[C@H](O)[C@@H]4O)/C(C)=C/C(C)=C/C[C@@H]([C@@H](C)O)OC3=O)O[C@H]2C)c(CC)c1Cl | 8 (≈ 6.99 µM) | 2 (≈ 1.75 µM) | 16 (≈ 14 µM) | 8 (≈ 6.99 µM) | > 16 | 16 (≈ 14 µM) | 16 (≈ 14 µM) | > 16 | 8 (≈ 6.99 µM) | 2 | > 16 | > 16 | 32 (≈ 28 µM) | –
3 | CCc1c(Cl)c(OCCOCCOCCOCCOCCOCCOCCOCCn2cc(CN3CCN(/N=C/c4c5c(O)c6c(O)c(C)c7c(c6c4O)C(=O)[C@@](C)(O/C=C/[C@H](OC)[C@@H](C)[C@@H](OC(C)=O)[C@H](C)[C@H](O)[C@H](C)[C@@H](O)[C@@H](C)/C=C/C=C(\C)C(=O)N5)O7)CC3)nn2)c(Cl)c(O)c1C(=O)O[C@@H]1[C@@H](O)[C@@H](OC)[C@@H](OC/C2=C\C=C\C[C@H](O)/C(C)=C/[C@H](CC)[C@@H](O[C@@H]3OC(C)(C)[C@@H](OC(=O)C(C)C)[C@H](O)[C@@H]3O)/C(C)=C/C(C)=C/C[C@@H]([C@@H](C)O)OC2=O)O[C@H]1C | ≤ 0.015 | ≤ 0.015 | 4 (≈ 1.75 µM) | ≤ 0.015 | 0.03 (≈ 0.0131 µM) | ≤ 0.015 | 0.03 (≈ 0.0131 µM) | ≤ 0.015 | 4 (≈ 1.75 µM) | 0.5 | ≤ 0.015 | ≤ 0.015 | 4 (≈ 1.75 µM) | –
4 | CO[C@H]1/C=C/O[C@@]2(C)Oc3c(C)c(O)c4c(O)c(c(/C=N/N5CCN(C)CC5)c(O)c4c3C2=O)NC(=O)/C(C)=C\C=C\[C@H](C)[C@H](O)[C@@H](C)[C@@H](O)[C@@H](C)[C@H](OC(C)=O)[C@@H]1C [RIFAMPIN] | ≤ 0.015 | ≤ 0.015 | 0.008 (≈ 0.00972 µM) | ≤ 0.015 | ≤ 0.015 | > 16 | ≤ 0.015 | ≤ 0.015 | > 16 | – | ≤ 0.015 | ≤ 0.015 | 0.25 (≈ 0.304 µM) | –
5 | CCc1c(Cl)c(OCC(=O)N2CCC(O)CC2)c(Cl)c(O)c1C(=O)O[C@@H]1[C@@H](O)[C@@H](OC)[C@@H](OC/C2=C\C=C\C[C@H](O)/C(C)=C/[C@H](CC)[C@@H](O[C@@H]3OC(C)(C)[C@@H](OC(=O)C(C)C)[C@H](O)[C@@H]3O)/C(C)=C/C(C)=C/C[C@@H]([C@@H](C)O)OC2=O)O[C@H]1C | – | – | – | – | – | – | – | – | – | – | – | – | – | 180 (≈ 150 µM)
6 | CCc1c(Cl)c(OCC(=O)N2CCC(O)CC2)c(Cl)c(OCC(=O)N2CCC(O)CC2)c1C(=O)O[C@@H]1[C@@H](O)[C@@H](OC)[C@@H](OC/C2=C\C=C\C[C@H](O)/C(C)=C/[C@H](CC)[C@@H](O[C@@H]3OC(C)(C)[C@@H](OC(=O)C(C)C)[C@H](O)[C@@H]3O)/C(C)=C/C(C)=C/C[C@@H]([C@@H](C)O)OC2=O)O[C@H]1C | – | – | – | – | – | – | – | – | – | – | – | – | – | 213 (≈ 159 µM)
7 | CCc1c(Cl)c(OCC(=O)N2CCN(c3cc4c(cc3F)c(=O)c(C(=O)O)cn4C3CC3)CC2)c(Cl)c(O)c1C(=O)O[C@@H]1[C@@H](O)[C@@H](OC)[C@@H](OC/C2=C\C=C\C[C@H](O)/C(C)=C/[C@H](CC)[C@@H](O[C@@H]3OC(C)(C)[C@@H](OC(=O)C(C)C)[C@H](O)[C@@H]3O)/C(C)=C/C(C)=C/C[C@@H]([C@@H](C)O)OC2=O)O[C@H]1C | 0.06 (≈ 0.042 µM) | ≤ 0.015 | > 64 | 0.06 (≈ 0.042 µM) | 0.12 (≈ 0.084 µM) | 0.03 (≈ 0.021 µM) | 0.12 (≈ 0.084 µM) | 0.12 (≈ 0.084 µM) | 0.03 (≈ 0.021 µM) | 1 | 0.12 (≈ 0.084 µM) | 0.03 (≈ 0.021 µM) | 32 (≈ 22.4 µM) | –
8 | CCc1c(Cl)c(OCCCn2cc(CCN3CCC(N)CC3)nn2)c(Cl)c(OCCCn2cc(CCN3CCC(N)CC3)nn2)c1C(=O)O[C@@H]1[C@@H](O)[C@@H](OC)[C@@H](OC/C2=C\C=C\C[C@H](O)/C(C)=C/[C@H](CC)[C@@H](O[C@@H]3OC(C)(C)[C@@H](OC(=O)C(C)C)[C@H](O)[C@@H]3O)/C(C)=C/C(C)=C/C[C@@H]([C@@H](C)O)OC2=O)O[C@H]1C | > 16 | > 16 | > 64 | > 16 | > 16 | > 16 | > 16 | > 16 | > 16 | 16 | > 16 | > 16 | 8 (≈ 5.23 µM) | 451 (≈ 295 µM)
9 | CCc1c(Cl)c(Oc2nncnn2)c(Cl)c(Oc2nncnn2)c1C(=O)O[C@@H]1[C@@H](O)[C@@H](OC)[C@@H](OC/C2=C\C=C\C[C@H](O)/C(C)=C/[C@H](CC)[C@@H](O[C@@H]3OC(C)(C)[C@@H](OC(=O)C(C)C)[C@H](O)[C@@H]3O)/C(C)=C/C(C)=C/C[C@@H]([C@@H](C)O)OC2=O)O[C@H]1C | 0.25 (≈ 0.205 µM) | 0.03 (≈ 0.0246 µM) | – | 0.06 (≈ 0.0493 µM) | 0.25 (≈ 0.205 µM) | 0.12 (≈ 0.0985 µM) | 0.12 (≈ 0.0985 µM) | 0.25 (≈ 0.205 µM) | 0.06 (≈ 0.0493 µM) | – | 0.5 (≈ 0.41 µM) | 0.12 (≈ 0.0985 µM) | – | –
10 | O=C(O)c1cn(C2CC2)c2cc(N3CCNCC3)c(F)cc2c1=O [CIPROFLOXACIN] | – | – | – | – | – | – | – | – | – | 1 | – | – | – | –
11 | CCc1c(Cl)c(OCCCn2cc(CCN3CCC(N)CC3)nn2)c(Cl)c(O)c1C(=O)O[C@@H]1[C@@H](O)[C@@H](OC)[C@@H](OC/C2=C\C=C\C[C@H](O)/C(C)=C/[C@H](CC)[C@@H](O[C@@H]3OC(C)(C)[C@@H](OC(=O)C(C)C)[C@H](O)[C@@H]3O)/C(C)=C/C(C)=C/C[C@@H]([C@@H](C)O)OC2=O)O[C@H]1C | 2 (≈ 1.55 µM) | 0.5 (≈ 0.387 µM) | > 64 | 2 (≈ 1.55 µM) | 8 (≈ 6.19 µM) | 4 (≈ 3.09 µM) | 4 (≈ 3.09 µM) | 8 (≈ 6.19 µM) | 1 (≈ 0.773 µM) | 4 | 8 (≈ 6.19 µM) | 4 (≈ 3.09 µM) | > 64 | –
12 | CCc1c(Cl)c(OCCCn2cc(COCCOCCOCCOCCOCCC(=O)O)nn2)c(Cl)c(O)c1C(=O)O[C@@H]1[C@@H](O)[C@@H](OC)[C@@H](OC/C2=C\C=C\C[C@H](O)/C(C)=C/[C@H](CC)[C@@H](O[C@@H]3OC(C)(C)[C@@H](OC(=O)C(C)C)[C@H](O)[C@@H]3O)/C(C)=C/C(C)=C/C[C@@H]([C@@H](C)O)OC2=O)O[C@H]1C | – | – | – | – | – | – | – | – | – | – | – | – | – | > 2000
13 | CCc1c(Cl)c(OCCOCCOCCOCCOCCOCCOC)c(Cl)c(OCCOCCOCCOCCOCCOCCOC)c1C(=O)O[C@@H]1[C@@H](O)[C@@H](OC)[C@@H](OC/C2=C\C=C\C[C@H](O)/C(C)=C/[C@H](CC)[C@@H](O[C@@H]3OC(C)(C)[C@@H](OC(=O)C(C)C)[C@H](O)[C@@H]3O)/C(C)=C/C(C)=C/C[C@@H]([C@@H](C)O)OC2=O)O[C@H]1C | – | – | – | – | – | – | – | – | – | – | – | – | – | 504 (≈ 312 µM)

Reference: ChEMBL document CHEMBL4665898, “Semisynthetic Analogs of the Antibiotic Fidaxomicin-Design, Synthesis, and Biological Evaluation” (ACS Med Chem Lett, 2020)
